# Measured values published in ChEMBL document CHEMBL2384971, “Bioactive limonoid and triterpenoid constituents of Turraea pubescens” (J Nat Prod, 2013).
# Experiments:
# Artemia salina [1] = assay: Toxicity in brine shrimp larva assessed as corrected mortality at 100 ppm after 24 hrs by microscopic analysis relative to control; format: functional
# How it was run: (§1)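 Artemia salina larvae tested by a microwell method. Corrected mortality was derived from treatment-group mortality (Mt) against vehicle-control-group mortality (Mc).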
# RAW264.7 [2] = assay: Cytotoxicity against mouse RAW264.7 cells at 50 uM by MTT assay; format: cell-based; settings: raw264.7, 50 µM
# RAW264.7 [3] = assay: Antiinflammatory activity against LPS-stimulated mouse RAW264.7 cells assessed as inhibition of NO production after 18 hrs by Griess method; format: functional, cell-based; settings: RAW264.7, 18 h
# How it was run: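 RAW 264.7 murine macrophages were seeded at 2 × 10^5 cells/well in RPMI 1640 with 10% FBS at 37 °C under 5% CO2 and preincubated for 24 h. Cells were then exposed for 18 h to serial dilutions (top concentration 25 μM; DMSO solutions diluted in medium) plus 1 μg/mL LPS. Supernatants were mixed with Griess reagents A and B in triplicate and read at 570 nm after 5 min.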
# HL-60 = assay: Cytotoxicity against human HL60 cells by MTT assay; format: functional, cell-based
# Artemia salina [4] = assay: Toxicity in brine shrimp larva assessed as corrected mortality at 10 ppm after 24 hrs by microscopic analysis relative to control; format: functional; how it was run: as §1
# Artemia salina [5] = assay: Toxicity in brine shrimp larva assessed as corrected mortality at 50 ppm after 24 hrs by microscopic analysis relative to control; format: functional; how it was run: as §1
SMILES,mortality at 100 ppm (Artemia salina [1]) [%],Activity (RAW264.7 [2]),IC50 (RAW264.7 [3]) [µM],IC50 (HL-60) [µM],mortality at 10 ppm (Artemia salina [4]) [%],mortality at 50 ppm (Artemia salina [5]) [%]
C=C1[C@@H]([C@@]2(C)C=CC(=O)C(C)(C)[C@@H]2CC(=O)OC)[C@@H](OC(C)=O)[C@H](OC(C)=O)[C@@]2(C)[C@H](C3=CC(O)OC3=O)C[C@H]3O[C@]132 (some centres not stated),< 50,Non-toxic,> 20,< 10,,
C=C1[C@@H]([C@@]2(C)[C@H](OC(C)=O)CC(=O)C(C)(C)[C@@H]2CC(=O)OC)[C@@H](OC(C)=O)[C@H](OC(=O)C(C)C)[C@@]2(C)[C@H](c3ccoc3)C[C@H]3O[C@]132,81.7,Non-toxic,> 20,< 10,60.8,61.8
C=C1[C@@H]([C@@]2(C)C=CC(=O)C(C)(C)[C@@H]2CC(=O)OC)[C@@H](OC(C)=O)[C@H](OC(=O)C(C)C)[C@@]2(C)[C@H](c3ccoc3)C[C@H]3O[C@]132,,Non-toxic,> 20,< 10,,
C=C1[C@@H]([C@@]2(C)C=CC(=O)C(C)(C)[C@@H]2CC(=O)OC)[C@@H](OC(C)=O)[C@H](OC(=O)C(C)CC)[C@@]2(C)[C@H](c3ccoc3)C[C@H]3O[C@]132 (some centres not stated),,Non-toxic,> 20,< 10,,
CCC(=O)O[C@@H]1C[C@H](OC(C)=O)[C@@]2(C)[C@@H]([C@@H](O)[C@@H](OC(C)=O)[C@@]3(C)C4=CC[C@@H](c5ccoc5)[C@]4(C)CC[C@@H]32)C1(C)C,,Non-toxic,> 20,< 10,,
C/C=C(\C)C(=O)O[C@H]1C[C@@H](OC(=O)CC)[C@@]2(C(=O)OC)CO[C@H]3[C@H]4O[C@]5(C)[C@H]6C[C@H](OC7OC=C[C@@]76O)[C@]5(O)[C@@]4(C)C4[C@]1(CO[C@]4(O)C(=O)OC)[C@@H]32 (some centres not stated),,Non-toxic,> 20,< 10,,
C/C=C(\C)C(=O)O[C@H]1C[C@@H](OC(=O)CC)[C@@]2(C(=O)OC)CO[C@H]3[C@@H](O)[C@@](C)(C45OC4(C)C4C[C@H]5O[C@@H]5OC=CC45O)C4[C@]1(CO[C@]4(O)C(=O)OC)[C@@H]32 (some centres not stated),,Non-toxic,> 20,< 10,,
CO[C@H]1O[C@@H]([C@@H]2OC2(C)C)C[C@H]1[C@@H]1CC=C2[C@]3(C)[C@H](O)C[C@H]4C(C)(C)C(=O)C=C[C@]4(C)[C@H]3CC[C@]21C,,Non-toxic,17.4,< 10,,
CO[C@@H]1O[C@@H]([C@@H]2OC2(C)C)C[C@H]1[C@@H]1CCC2[C@]3(C)[C@H](O)C[C@H]4C(C)(C)C(=O)C=C[C@]4(C)[C@H]3CC[C@]21C (some centres not stated),,Non-toxic,> 20,< 10,,
CC(=O)O[C@@H]1C[C@H]2C(C)(C)C(=O)C=C[C@]2(C)[C@H]2CC[C@]3(C)C(=CC[C@H]3[C@H]3COC(C)(C)[C@@H](O)[C@H](O)C3)[C@@]21C,69.8,Non-toxic,> 20,< 10,0,6.7
CC(=O)O[C@H]1C[C@@H]2[C@@]3(C)C=CC(=O)C(C)(C)[C@@H]3C[C@@H](O)[C@@]2(C)C2=CC[C@@H](c3ccoc3)[C@@]21C,85,Non-toxic,11.9,< 10,20.6,83.5
CCC(=O)O[C@@H]1C[C@H](OC(C)=O)[C@@]2(C)[C@H]3[C@@H](OC[C@]13C)[C@@H](O)[C@@]1(C)C3=CC[C@@H](c4ccoc4)[C@]3(C)CC[C@@H]12,75.6,Non-toxic,18.5,< 10,0,36.3
C=C1[C@@H]([C@@]2(C)C=CC(=O)C(C)(C)[C@@H]2CC(=O)OC)[C@@H](OC(C)=O)[C@H](OC(C)=O)[C@@]2(C)[C@H](c3ccoc3)C[C@H]3O[C@]132,< 50,Non-toxic,> 20,< 10,,
C[C@@H](C[C@@H](O)[C@H](O)C(C)(C)O)[C@@H]1CC[C@]2(C)C3=CC[C@H]4C(C)(C)[C@@H](O)CC[C@]4(C)[C@H]3CC[C@@]12C,,Non-toxic,> 20,< 10,,
C/C=C(\C)C(=O)O[C@H]1C[C@@H](OC(C)=O)[C@@]2(C(=O)OC)CO[C@H]3[C@@H](O)[C@@](C)([C@]45O[C@@]4(C)[C@@H]4C[C@H]5O[C@@H]5OC=C[C@@]54O)[C@H]4[C@]1(CO[C@]4(O)C(=O)OC)[C@@H]32 [AZADIRACHTIN A],81.7,Non-toxic,> 20,< 10,12.5,59.6
C[C@@H](C[C@@H](O)[C@@H]1OC1(C)C)[C@@H]1CC[C@]2(C)C3=CC[C@H]4C(C)(C)[C@@H](O)CC[C@]4(C)[C@H]3CC[C@@]12C [DIHYDRONILOTICIN],,Non-toxic,> 20,< 10,,
CC(=O)O[C@H]1C[C@@H]2[C@@]3(C)CCC(=O)C(C)(C)[C@@H]3C[C@@H](O)[C@@]2(C)C2=CC[C@@H](c3ccoc3)[C@@]21C [MZIKONONE],76.4,Non-toxic,> 20,< 10,0,36.9
CC(=O)O[C@@H]1[C@H](O)[C@H]2C(C)(C)C(=O)C=C[C@]2(C)[C@H]2CC[C@]3(C)C(=CC[C@H]3c3ccoc3)[C@]12C [NIMONOL],,Non-toxic,> 20,< 10,,
C=C1C2=CC[C@H](c3ccoc3)[C@]2(C)[C@@H](OC(C)=O)[C@H](OC(C)=O)[C@@H]1[C@@]1(C)C=CC(=O)C(C)(C)[C@@H]1CC(=O)OC [TURRAFLORIN A],< 50,Non-toxic,15.4,< 10,,
C=C1[C@@H]([C@@]2(C)C=CC(=O)C(C)(C)[C@@H]2CC(=O)OC)[C@@H](OC(C)=O)[C@H](OC(=O)C(C)C)[C@@]2(C)[C@H](C(=O)O)C[C@H]3O[C@]132 [TURRAPUBESIC ACID B],,Non-toxic,> 20,< 10,,
C=C1[C@@H]([C@@]2(C)C=CC(=O)C(C)(C)[C@@H]2CC(=O)OC)[C@@H](OC(C)=O)[C@H](OC(=O)Cc2ccccc2)[C@@]2(C)[C@H](C3=CC(=O)OC3O)C[C@H]3O[C@]132 (some centres not stated) [TURRAPUBESIN E],< 50,Non-toxic,> 20,< 10,,
C=C1[C@@H]([C@@]2(C)[C@H](OC(C)=O)CC(=O)C(C)(C)[C@@H]2CC(=O)OC)[C@@H](OC(C)=O)[C@H](OC(C)=O)[C@@]2(C)[C@H](c3ccoc3)C[C@H]3O[C@]132 [TURRAPUBIN A],54.7,Non-toxic,> 20,< 10,0,0.8
C=C1[C@@H]2[C@@H](O[C@H]3CC(=O)C(C)(C)[C@H](CC(=O)OC)[C@]32C)[C@H](OC(C)=O)[C@@]2(C)[C@H](c3ccoc3)C[C@H]3O[C@]132 [TURRAPUBIN D],,Non-toxic,> 20,< 10,,
C=C1[C@@H]([C@@]2(C)C=CC(=O)C(C)(C)[C@@H]2CC(=O)OC)[C@@H](OC(C)=O)[C@H](O)[C@@]2(C)[C@H](c3ccoc3)C[C@H]3O[C@]132 [TURRAPUBIN E],< 50,Non-toxic,> 20,< 10,,
C=C1[C@@H]([C@@]2(C)C=CC(=O)C(C)(C)[C@@H]2CC(=O)OC)[C@@H](OC(C)=O)[C@H](OC(=O)C(C)C)[C@@]2(C)[C@H](C3=CC(O)OC3=O)C[C@H]3O[C@]132 (some centres not stated) [TURRAPUBIN H],< 50,Non-toxic,> 20,< 10,,
